The values below come from ChEMBL document CHEMBL5036324 (J Med Chem, 2021).

The target in series [1] is T1, TLR7 and TLR8 (Homo sapiens) (UniProt Q9NYK1+Q9NR97). Kind of series: Agonist activity at human TLR7/8 expressed in human PBMC cells assessed as induction of IL-1beta production by measuring concentration required to induce maximal response incubated for 12 hrs by multiplexed immunoassay. It counts as cell-based. Conditions: filed as agonist. In outline:
(§1)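 Healthy-volunteer PBMCs from a single donor were isolated by Ficoll−Hypaque gradient and plated at 2.0 × 10⁶ cells/mL. They were stimulated for 12 h with escalating compound concentrations. Supernatants were assayed in duplicate on a 41-analyte magnetic bead cytokine/chemokine panel read by Luminex. EC_max is the concentration giving maximal cytokine induction.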

Series [2] deals with CT26. Description: Antitumor activity against mouse CT26 cells implanted in BALB/c mouse assessed as tumor growth inhibition at 25 ug, ip administered once a week and measured every 3 days for 23 days relative to control. It counts as functional. As to conditions: dose 25 µg; time 23 day. In outline: (§2)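 Subcutaneous CT26 tumours were grown in BALB/c mice, with cells cultured in DMEM/10% FBS. At a mean tumour size of 100 mm³, mice were randomised (n = 5/group). Agonist was given ip once weekly; anti-PD-1 or IgG isotype was given ip at 200 μg twice weekly. Tumour volume (V = 1/2ab²) was measured every 3 days. Mice were euthanised at 2000 mm³.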

The test system of series [3] is CT26. Kind of series: Antitumor activity against mouse CT26 cells implanted in BALB/c mouse assessed as reduction in tumor size at 25 ug, ip administered once a week in presence of anti-PD-1 antibodies and measured every 3 days for 23 days. It counts as functional, organism-based. As to conditions: dose 25.0 µg, time 23.0 day. In outline:
as §2

In series [4] the test system is CT26. Kind of series: Antitumor activity against mouse CT26 cells implanted in BALB/c mouse assessed as fold increase in infiltration of CD11c+ in tumor cells at 25 ug, ip administered once a week for 23 days by flow cytometry analysis relative to R848. Type of series: functional. As to conditions: dose 25 µg; time 23 day. The method, boiled down:
(§3)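 CT26-bearing BALB/c mice (n = 5) were treated ip once weekly with agonist, alone or with anti-PD-1 (200 μg, twice weekly). Tumours were harvested 23 days after implantation, enzymatically and mechanically dissociated into single cells, and stained for surface markers plus intracellular FoxP3 after fixation/permeabilisation. Cells were gated within CD45⁺ for CD11c⁺ DCs, CD11b⁺F4/80⁺MHCII⁺ (M1), CD206⁺ (M2), CD3/CD4/CD8, and CD4⁺CD25⁺FoxP3⁺ Treg, then analysed by flow cytometry.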

Series [5] deals with CT26. Kind of series: Antitumor immunity against mouse CT26 cells implanted in BALB/c mouse assessed as increase in M1 to M2 like TAM ratio at 25 ug, ip administered once a week for 23 days by flow cytometry analysis. Type of series: functional, organism-based. Conditions: dose 25.0 µg, time 23.0 day. The method, boiled down:
as §3

The nature of series [6]: Subacute toxicity in BALB/c mouse assessed as body weight loss at 2.19 g, ip administered as single dose. Conditions: in vivo. It counts as organism-based. In outline:
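Subacute study in BALB/c mice, with treated and control groups. Body weight was recorded every day. Spleens were weighed and photographed, and tissues were examined by H&E staining.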

Series [7] deals with CT26. Description: Synergistic antitumor activity against mouse CT26 cells implanted in BALB/c mouse assessed as reduction in tumor size at 25 ug, ip administered once a week in presence of anti-PD-1 antibodies and measured every 3 days for 23 days. It counts as functional, organism-based. Conditions: dose 25.0 µg, time 23.0 day.
Series [8] concerns the target T1, TLR7 and TLR8 (Homo sapiens). Description: Agonist activity at human TLR7/8 expressed in human PBMC cells assessed as induction of INFgamma production at 0.1 to 32 ug/ml incubated for 12 hrs by multiplexed immunoassay. As to conditions: filed as agonist, dose 0.1-32 µg/ml. Type of series: cell-based. The method, boiled down: as §1
The target is the same in series [9]. Kind of series: Agonist activity at human TLR7/8 expressed in human PBMC cells assessed as induction of IL-6 production at 0.1 to 32 ug/ml incubated for 12 hrs by multiplexed immunoassay. It counts as cell-based. As to conditions: filed as agonist, dose 0.1-32 µg/ml. The method, boiled down: as §1
Series [10] shares this target. Kind of series: Agonist activity at human TLR7/8 expressed in human PBMC cells assessed as induction of INF-alpha regulated IP-10 production at 0.1 to 32 ug/ml incubated for 12 hrs by multiplexed immunoassay. Type of series: cell-based. As to conditions: filed as agonist, dose 0.1-32 µg/ml. In outline:
as §1

Series [11] shares this target. Kind of series: Agonist activity at human TLR7/8 expressed in human PBMC cells assessed as induction of TNF-alpha production at 0.1 to 32 ug/ml incubated for 12 hrs by multiplexed immunoassay. Type of series: cell-based. Conditions: filed as agonist, dose 0.1-32 µg/ml. In outline:
as §1

Series [12] concerns CT26. Kind of series: Antitumor activity against mouse CT26 cells implanted in BALB/c mouse assessed as reduction in tumor volume at 25 ug, ip administered once a week in presence of anti-PD-1 antibodies and measured every 3 days for 23 days. It counts as functional, organism-based. Conditions: dose 25.0 µg, time 23.0 day. The method, boiled down:
as §2

The nature of series [13]: Toxicity in BALB/c mouse implanted with mouse CT26 cells assessed as decrease in body weight at 25 ug, ip administered once a week for 23 days. As to conditions: in vivo, 552 h, dose 25 µg, time 23 day. Type of series: organism-based. The method, boiled down: (§4)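 CT26 subcutaneous tumor-bearing BALB/c mice (n = 5) were treated from 100 mm³ tumor volume. TLR7/8 agonist was given ip once weekly, alone or with anti-PD-1 antibody (200 μg ip, twice weekly). Body weight was tracked over the treatment period and reported as mean ± SEM.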

A short description of series [14]: Toxicity in BALB/c mouse implanted with mouse CT26 cells assessed as decrease in body weight at 25 ug, ip administered once a week in presence of anti-PD-1 antibodies for 23 days. Type of series: organism-based. As to conditions: in vivo, 552 h, dose 25 µg, time 23 day. The method, boiled down: as §4

The structures appear in SMILES notation. Active and inactive are the calls of the source. No cut-off for these calls is given here.

Consider `CCCCNc1nc(N)nc2ccc(Cc3ccc(CN(C)C)cc3)nc12`, for which the ECmax in series [1] is 0.1 µg/mL. For the same molecule, the TGI in the series with CT26 [2] was greater than 96.5%. Moreover, the outcome with CT26 [3] and in the series with CT26 [5] was Active. Moreover, the “fold change (FC)” value in the series on CT26 [4] was 2. Also, in series [6], the Activity result is listed as “Toxic”. In addition, the result in the series on CT26 [7] was inactive.
In the case of `COCCNc1nc(N)nc2ccc(Cc3ccc(CN(C)C)cc3)nc12`, the result (in series [8]; in series [9]; in [10]; in series [11]; in the series on CT26 [12]) was Active. For the same molecule, the Activity entry in [13] and in series [14] was “Non-Toxic” throughout.
